# Assay results as given in ChEMBL document CHEMBL4392855, “Scaffold hopping of fused piperidine-type NK3 receptor antagonists to reduce environmental impact” (Bioorg Med Chem, 2019).
# pIC50: −log10 of the molar value.
# Key:
# [1] = biological target: T1, Neuromedin-K receptor (Homo sapiens, UniProt P29371); test: Antagonistic activity against NK3R (unknown origin) expressed in CHO cells assessed as inhibition of NKB-induced intracellular calcium flux by Calcium 4 assay; type: functional, cell-based
# T1 sequence (P29371 whole entry): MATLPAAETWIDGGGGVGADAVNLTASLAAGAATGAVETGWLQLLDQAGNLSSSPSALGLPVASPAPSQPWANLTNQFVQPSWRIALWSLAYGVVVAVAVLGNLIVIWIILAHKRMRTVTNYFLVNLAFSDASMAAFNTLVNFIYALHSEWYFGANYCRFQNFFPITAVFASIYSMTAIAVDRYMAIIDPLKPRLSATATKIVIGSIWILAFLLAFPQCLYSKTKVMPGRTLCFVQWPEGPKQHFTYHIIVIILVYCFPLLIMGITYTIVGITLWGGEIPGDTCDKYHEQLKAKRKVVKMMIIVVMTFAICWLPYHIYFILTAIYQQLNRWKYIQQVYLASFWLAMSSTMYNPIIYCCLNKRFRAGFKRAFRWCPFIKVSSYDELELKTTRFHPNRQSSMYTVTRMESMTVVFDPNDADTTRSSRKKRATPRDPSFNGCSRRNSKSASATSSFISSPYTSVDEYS
# [2] = Stability in pH 10 carbonate buffer assessed as compound degradation at 30 uM by HPLC analysis; type: physicochemical; details: pH 10, 30 µM
# [3] = Stability in pH 4 acetate buffer assessed as compound degradation at 30 uM by HPLC analysis; type: physicochemical; details: pH 4, 30 µM
# [4] = Stability in pH 7.4 phosphate buffer assessed as compound degradation at 30 uM by HPLC analysis; type: physicochemical; details: pH 7.4, 30 µM
# [5] = Stability in rat serum assessed as compound degradation at 50 uM by HPLC analysis; type: ADME, cell-free
# [6] = Photo-stability in 50 mM pH 7.4 phosphate buffer assessed as compound degradation at 30 uM under UV-light irradiation by HPLC analysis; type: physicochemical; details: pH 7.4, 30 µM
# In short: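 Compound at 30 μM in 50 mM phosphate buffer pH 7.4/EtOH 70:30 (0.1% DMSO) was exposed to a mercury xenon lamp (1500 W/m^2). Aliquots sampled at intervals were diluted 1:1 with MeCN and run on HPLC with 254 nm detection. Ratios were calculated from calibration curves.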
# [7] = Photo-stability in 50 mM pH 7.4 phosphate buffer assessed as compound degradation at 30 uM exposed to xenon lamp irrational (> 325 nm) by HPLC analysis; type: physicochemical; details: pH 7.4, 30 µM
# In short: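 Compound at 30 μM in 50 mM phosphate buffer pH 7.4/EtOH 70:30 (0.1% DMSO) was irradiated with a xenon arc lamp (900 W/m^2), with filters cutting wavelengths below 325 nm. Aliquots taken at intervals were diluted with MeCN and analysed by HPLC with 254 nm UV detection. Remaining amounts were taken from calibration curves.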
# [8] = biological target: T1, Neuromedin-K receptor; test: Antagonistic activity against NK3R (unknown origin) expressed in CHO cells assessed as inhibition of NKB-induced intracellular calcium flux under UV-light irradiation by Calcium 4 assay; type: functional, cell-based
SMILES,pIC50 [1],Stability [2],Stability [3],Stability [4],Stability [5],Stability [6],Stability [7],pIC50 [8]
C[C@@H]1c2noc(-c3ccc4ccccc4n3)c2CCN1C(=O)c1ccc(F)cc1,4.93,Stable,Stable,Stable,Stable,,,
C[C@H]1c2noc(-c3ccc4ccccc4n3)c2CCN1C(=O)c1ccc(F)cc1,4.86,Stable,Stable,Stable,Stable,,,
C[C@@H]1c2nnc(-c3ccc4ccccc4n3)n2CCN1C(=O)c1ccc(F)cc1,6.59,Stable,Stable,Stable,Stable,Stable,,
CC1c2onc(-c3ccc4ccccc4n3)c2CCN1C(=O)c1ccc(F)cc1 (stereo unspecified),5.09,Stable,Stable,Stable,Stable,Stable,,
CC1c2nnn(-c3ccc4ccccc4n3)c2CCN1C(=O)c1ccc(F)cc1 (stereo unspecified),5.39,Stable,Stable,Stable,Stable,Stable,,
CC1c2noc(-c3ccc4ccccc4n3)c2CCN1C(=O)c1ccc(F)cc1 (stereo unspecified),4.99,Stable,Stable,Stable,Stable,Unstable,Unstable,< 4.00
